According to ChEMBL document CHEMBL5385967, “Nitrogen-containing andrographolide derivatives with multidrug resistance reversal effects in cancer cells” (RSC Med Chem, 2024):

Tested on: not listed separately
Test: Resistance ratio of IC50 for antiproliferative activity against multidrug resistant mouse L5178Y cells transfected with human ABCB1 to IC50 for antiproliferative activity against mouse L5178Y cells
Format: functional
Conditions: not given
Method in brief: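 RR = IC50(MDR)/IC50(PAR), IC50s from the 72 h MTT assay: 2-fold dilutions from 100 μM, 6 × 10^3 cells/well, triplicate. Collateral sensitivity taken as RR < 0.5; RR < 1 counted as selectivity toward resistant cells.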

Row | Structure (SMILES) | Ratio
1 | C=C1CC[C@@H]2[C@](C)(COC(C)=O)[C@H](OC(C)=O)CC[C@@]2(C)[C@@H]1C[C@H](NNC(=S)NC)C1=CCOC1=O | 1.16
2 | C=C1CC[C@@H]2[C@](C)(COC(C)=O)[C@H](OC(C)=O)CC[C@@]2(C)[C@@H]1C[C@H](NNC(=S)NC(C)(C)C)C1=CCOC1=O | 0.9
3 | C=C1CC[C@@H]2[C@](C)(COC(C)=O)[C@H](OC(C)=O)CC[C@@]2(C)[C@@H]1C[C@H](NNC(=O)OCc1ccc(OC)cc1)C1=CCOC1=O | 1.32
4 | C=C1CC[C@@H]2[C@](C)(COC(C)=O)[C@H](OC(C)=O)CC[C@@]2(C)[C@@H]1C[C@H](NNC(=S)NCc1ccco1)C1=CCOC1=O | 1.43
5 | C=C1CC[C@@H]2[C@](C)(COC(C)=O)[C@H](OC(C)=O)CC[C@@]2(C)[C@@H]1C[C@H](NNC(=S)Nc1cccc2ccccc12)C1=CCOC1=O | 0.97

Tested on: L5178Y
Test: Reversal of multidrug resistance in multidrug resistant mouse L5178Y cells transfected with human ABCB1 assessed as reduction in cell viability incubated for 72 hrs by MTT assay
Format: functional, cell-based
Conditions: not given
Method in brief: (§1)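 Parental L5178Y or human ABCB1-transfected L5178Y MDR subline kept under 60 ng mL−1 colchicine selection; McCoy's 5A, 10% heat-inactivated horse serum, 37 °C. 6 × 10^3 cells/well exposed to 2-fold serial dilutions from 100 μM for 72 h. MTT 4 h, SDS overnight, OD 540/630 nm. Triplicate; IC50 from curve fitting, mean ± SD.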

Row | Structure (SMILES) | IC50 [µM]
6 | C=C1CC[C@@H]2[C@](C)(COC(C)=O)[C@H](OC(C)=O)CC[C@@]2(C)[C@@H]1C[C@H](NNC(=S)Nc1ccc(CC)cc1)C1=CCOC1=O | > 100
7 | C=C1CC[C@@H]2[C@](C)(COC(C)=O)[C@H](OC(C)=O)CC[C@@]2(C)[C@@H]1C[C@H](NNC(=S)NC)C1=CCOC1=O | 51.3
8 | C=C1CC[C@@H]2[C@](C)(COC(C)=O)[C@H](OC(C)=O)CC[C@@]2(C)[C@@H]1C[C@H](NNC(=S)NC(C)(C)C)C1=CCOC1=O | 54.2
9 | C=C1CC[C@@H]2[C@](C)(COC(C)=O)[C@H](OC(C)=O)CC[C@@]2(C)[C@@H]1C[C@H](NNC(=O)OCc1ccc(OC)cc1)C1=CCOC1=O | 23.4
10 | C=C1CC[C@@H]2[C@](C)(COC(C)=O)[C@H](OC(C)=O)CC[C@@]2(C)[C@@H]1C[C@H](NNC(=S)NCc1ccco1)C1=CCOC1=O | 71.5
11 | C=C1CC[C@@H]2[C@](C)(COC(C)=O)[C@H](OC(C)=O)CC[C@@]2(C)[C@@H]1C[C@H](NNC(=S)Nc1cccc2ccccc12)C1=CCOC1=O | 51.3
12 | C=C1CC[C@@H]2[C@](C)(COC(C)=O)[C@H](OC(C)=O)CC[C@@]2(C)[C@@H]1C[C@H](NNC(=S)Nc1ccccc1)C1=CCOC1=O | > 100

Tested on: L5178Y
Test: Synergistic antiproliferative activity against multidrug resistant mouse L5178Y cells transfected with human ABCB1 assessed as combination index incubated for 72 hrs in presence of doxorubicin by MTT assay
Format: functional
Conditions: not given
Method in brief: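 Checkerboard in MDR cells, 6 × 10^3 cells/well. Doxorubicin in serial dilutions from 8.6 μM, crossed with modifier dilutions whose start level was set from its IC50. 72 h at 37 °C under CO2, growth read by MTT. Curves fitted by the median-effect equation; CI reported at 50% inhibition, mean ± SD.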

Row | Structure (SMILES) | CI
13 | C=C1CC[C@@H]2[C@](C)(COC(C)=O)[C@H](OC(C)=O)CC[C@@]2(C)[C@@H]1C[C@H](NNC(=O)OCc1ccc(OC)cc1)C1=CCOC1=O | <1

Molecular target: T1, ATP-dependent translocase ABCB1 (Homo sapiens, UniProt P08183)
Test: Modulation of human P-gp transfected in mouse L5178Y cells assessed as change in Rhodamine-123 efflux by measuring fluorescence activity ratio at 2 uM pretreated for 10 mins followed by Rhodamine-123 challenge for 20 mins by flow cytometry relative to parental mouse L5178Y cells
Format: cell-based
Conditions: 0.5 h, time 30 min
Method in brief: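 PAR and MDR cells at 2 × 10^6 cells/mL in serum-free McCoy's 5A. Compound given 10 min at room temperature, then rhodamine-123 (5.2 μM final) for 20 min at 37 °C. Washed twice, resuspended in PBS, mean FL-1 read by flow cytometry. FAR = (MDR treated/untreated)/(PAR treated/untreated). Verapamil 20 μM positive control, DMSO 2% solvent control.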

T1 sequence (P08183 whole entry): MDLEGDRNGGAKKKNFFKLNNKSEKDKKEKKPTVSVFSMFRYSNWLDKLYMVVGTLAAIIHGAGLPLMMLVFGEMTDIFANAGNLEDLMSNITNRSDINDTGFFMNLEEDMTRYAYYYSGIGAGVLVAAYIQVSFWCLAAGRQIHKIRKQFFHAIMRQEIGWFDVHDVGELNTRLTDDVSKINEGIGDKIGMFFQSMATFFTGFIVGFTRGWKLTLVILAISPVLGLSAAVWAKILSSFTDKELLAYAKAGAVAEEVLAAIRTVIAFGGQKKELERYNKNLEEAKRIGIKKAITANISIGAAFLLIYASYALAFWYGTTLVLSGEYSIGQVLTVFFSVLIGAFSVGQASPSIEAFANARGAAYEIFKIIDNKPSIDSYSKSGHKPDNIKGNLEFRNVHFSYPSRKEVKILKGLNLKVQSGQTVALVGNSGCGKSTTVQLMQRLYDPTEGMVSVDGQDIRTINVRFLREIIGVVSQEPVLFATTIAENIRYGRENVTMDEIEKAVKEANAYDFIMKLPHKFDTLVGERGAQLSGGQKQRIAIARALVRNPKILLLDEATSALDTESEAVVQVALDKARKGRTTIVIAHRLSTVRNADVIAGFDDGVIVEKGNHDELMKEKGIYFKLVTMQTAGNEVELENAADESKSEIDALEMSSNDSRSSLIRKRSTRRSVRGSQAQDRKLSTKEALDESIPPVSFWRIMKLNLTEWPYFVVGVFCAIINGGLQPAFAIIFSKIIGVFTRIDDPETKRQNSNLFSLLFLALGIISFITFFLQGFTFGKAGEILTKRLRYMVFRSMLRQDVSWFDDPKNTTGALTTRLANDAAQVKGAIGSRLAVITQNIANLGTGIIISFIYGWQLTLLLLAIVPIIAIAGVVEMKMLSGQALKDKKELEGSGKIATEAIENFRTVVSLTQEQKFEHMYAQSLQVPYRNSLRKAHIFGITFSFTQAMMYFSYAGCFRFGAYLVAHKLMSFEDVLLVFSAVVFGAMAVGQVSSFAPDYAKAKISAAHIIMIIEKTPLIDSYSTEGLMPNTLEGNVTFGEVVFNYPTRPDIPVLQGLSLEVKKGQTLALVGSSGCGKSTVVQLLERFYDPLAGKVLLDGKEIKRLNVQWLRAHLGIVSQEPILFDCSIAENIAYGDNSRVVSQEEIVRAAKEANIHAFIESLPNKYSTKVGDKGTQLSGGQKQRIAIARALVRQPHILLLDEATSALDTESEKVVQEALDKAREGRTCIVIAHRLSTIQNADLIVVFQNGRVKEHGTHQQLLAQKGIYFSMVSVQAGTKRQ

Row | Structure (SMILES) | Ratio
14 | C=C1CC[C@@H]2[C@](C)(COC(C)=O)[C@H](OC(C)=O)CC[C@@]2(C)[C@@H]1C[C@H](NNC(=S)Nc1ccc(CC)cc1)C1=CCOC1=O | 61.3
15 | C=C1CC[C@@H]2[C@](C)(COC(C)=O)[C@H](OC(C)=O)CC[C@@]2(C)[C@@H]1C[C@H](NNC(=S)NC)C1=CCOC1=O | 0.88
16 | C=C1CC[C@@H]2[C@](C)(COC(C)=O)[C@H](OC(C)=O)CC[C@@]2(C)[C@@H]1C[C@H](NNC(=S)NC(C)(C)C)C1=CCOC1=O | 1.2
17 | C=C1CC[C@@H]2[C@](C)(COC(C)=O)[C@H](OC(C)=O)CC[C@@]2(C)[C@@H]1C[C@H](NNC(=O)OCc1ccc(OC)cc1)C1=CCOC1=O | 1.21
18 | C=C1CC[C@@H]2[C@](C)(COC(C)=O)[C@H](OC(C)=O)CC[C@@]2(C)[C@@H]1C[C@H](NNC(=S)NCc1ccco1)C1=CCOC1=O | 1.27
19 | C=C1CC[C@@H]2[C@](C)(COC(C)=O)[C@H](OC(C)=O)CC[C@@]2(C)[C@@H]1C[C@H](NNC(=S)Nc1cccc2ccccc12)C1=CCOC1=O | 14.29
20 | C=C1CC[C@@H]2[C@](C)(COC(C)=O)[C@H](OC(C)=O)CC[C@@]2(C)[C@@H]1C[C@H](NNC(=S)Nc1ccccc1)C1=CCOC1=O | 7.9

Molecular target: T1, ATP-dependent translocase ABCB1
Test: Modulation of human P-gp transfected in mouse L5178Y cells assessed as change in Rhodamine-123 efflux by measuring fluorescence activity ratio at 20 uM pretreated for 10 mins followed by Rhodamine-123 challenge for 20 mins by flow cytometry relative to parental mouse L5178Y cells
Format: cell-based
Conditions: 0.5 h, time 30 min

Row | Structure (SMILES) | Ratio
21 | C=C1CC[C@@H]2[C@](C)(COC(C)=O)[C@H](OC(C)=O)CC[C@@]2(C)[C@@H]1C[C@H](NNC(=S)Nc1ccc(CC)cc1)C1=CCOC1=O | 79.48
22 | C=C1CC[C@@H]2[C@](C)(COC(C)=O)[C@H](OC(C)=O)CC[C@@]2(C)[C@@H]1C[C@H](NNC(=S)NC)C1=CCOC1=O | 41.85
23 | C=C1CC[C@@H]2[C@](C)(COC(C)=O)[C@H](OC(C)=O)CC[C@@]2(C)[C@@H]1C[C@H](NNC(=S)NC(C)(C)C)C1=CCOC1=O | 43.52
24 | C=C1CC[C@@H]2[C@](C)(COC(C)=O)[C@H](OC(C)=O)CC[C@@]2(C)[C@@H]1C[C@H](NNC(=O)OCc1ccc(OC)cc1)C1=CCOC1=O | 64.99
25 | C=C1CC[C@@H]2[C@](C)(COC(C)=O)[C@H](OC(C)=O)CC[C@@]2(C)[C@@H]1C[C@H](NNC(=S)NCc1ccco1)C1=CCOC1=O | 31.12
26 | C=C1CC[C@@H]2[C@](C)(COC(C)=O)[C@H](OC(C)=O)CC[C@@]2(C)[C@@H]1C[C@H](NNC(=S)Nc1cccc2ccccc12)C1=CCOC1=O | 33.46
27 | C=C1CC[C@@H]2[C@](C)(COC(C)=O)[C@H](OC(C)=O)CC[C@@]2(C)[C@@H]1C[C@H](NNC(=S)Nc1ccccc1)C1=CCOC1=O | 55.07

Tested on: L5178Y
Test: Antiproliferative activity against mouse L5178Y cells assessed as reduction in cell viability incubated for 72 hrs by MTT assay
Format: functional, cell-based
Conditions: not given
Method in brief: as §1

Row | Structure (SMILES) | IC50 [µM]
28 | C=C1CC[C@@H]2[C@](C)(COC(C)=O)[C@H](OC(C)=O)CC[C@@]2(C)[C@@H]1C[C@H](NNC(=S)Nc1ccc(CC)cc1)C1=CCOC1=O | 38.9
29 | C=C1CC[C@@H]2[C@](C)(COC(C)=O)[C@H](OC(C)=O)CC[C@@]2(C)[C@@H]1C[C@H](NNC(=S)NC)C1=CCOC1=O | 44.4
30 | C=C1CC[C@@H]2[C@](C)(COC(C)=O)[C@H](OC(C)=O)CC[C@@]2(C)[C@@H]1C[C@H](NNC(=S)NC(C)(C)C)C1=CCOC1=O | 60.1
31 | C=C1CC[C@@H]2[C@](C)(COC(C)=O)[C@H](OC(C)=O)CC[C@@]2(C)[C@@H]1C[C@H](NNC(=O)OCc1ccc(OC)cc1)C1=CCOC1=O | 17.7
32 | C=C1CC[C@@H]2[C@](C)(COC(C)=O)[C@H](OC(C)=O)CC[C@@]2(C)[C@@H]1C[C@H](NNC(=S)NCc1ccco1)C1=CCOC1=O | 50.1
33 | C=C1CC[C@@H]2[C@](C)(COC(C)=O)[C@H](OC(C)=O)CC[C@@]2(C)[C@@H]1C[C@H](NNC(=S)Nc1cccc2ccccc12)C1=CCOC1=O | 52.9
34 | C=C1CC[C@@H]2[C@](C)(COC(C)=O)[C@H](OC(C)=O)CC[C@@]2(C)[C@@H]1C[C@H](NNC(=S)Nc1ccccc1)C1=CCOC1=O | 51.7
